# Assay results from different studies.
# Target: G protein-coupled receptor kinase 3 (GRK3, Homo sapiens, UniProt P35626)
# Residues used in one study (P35626 1-688): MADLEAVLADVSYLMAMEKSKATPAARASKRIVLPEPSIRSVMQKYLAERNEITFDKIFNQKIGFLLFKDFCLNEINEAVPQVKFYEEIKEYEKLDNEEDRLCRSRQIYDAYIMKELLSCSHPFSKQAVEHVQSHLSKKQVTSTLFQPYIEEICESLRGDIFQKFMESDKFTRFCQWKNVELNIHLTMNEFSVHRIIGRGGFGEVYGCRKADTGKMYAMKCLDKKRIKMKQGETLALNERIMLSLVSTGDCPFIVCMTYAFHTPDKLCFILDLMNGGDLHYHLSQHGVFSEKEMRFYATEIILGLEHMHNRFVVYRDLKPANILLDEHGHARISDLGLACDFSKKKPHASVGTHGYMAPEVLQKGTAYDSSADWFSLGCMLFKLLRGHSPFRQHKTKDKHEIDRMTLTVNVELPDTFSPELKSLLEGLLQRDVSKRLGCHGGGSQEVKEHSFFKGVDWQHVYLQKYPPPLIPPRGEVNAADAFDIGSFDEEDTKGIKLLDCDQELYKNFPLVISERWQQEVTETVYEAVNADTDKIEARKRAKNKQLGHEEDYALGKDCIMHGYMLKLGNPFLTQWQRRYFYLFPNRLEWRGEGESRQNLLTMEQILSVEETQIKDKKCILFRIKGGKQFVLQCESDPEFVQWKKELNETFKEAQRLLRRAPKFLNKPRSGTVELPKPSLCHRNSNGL
SMILES,read-out,action,technique,concentration,quantity,value
O=C(O)[C@H]1[C@H](Cn2nnc3ccccc3c2=O)CC[C@@H]1C(=O)c1ccc(OCCC2CCOCC2)cc1,cell-free assay,,competition with immobilised ligand,1 µM,remaining binding,100%
CCOc1cc(-c2nncn2C)ccc1Nc1ncc2cc(C)nc(NCC(C)(C)C)c2n1,enzyme activity,inhibitor,FRET,1 µM,inhibition,< 15%
CCCOc1ccc([C@@H]2[C@@H](C(=O)O)[C@H](c3ccc4c(c3)OCO4)CN2CC(=O)Nc2c(CC)cccc2CC)cc1,cell-free assay,,competition with immobilised ligand,1 µM,remaining binding,100%
CCC1(CC)NC(=O)c2c(c3ccc(Cl)c(Cl)c3n2C)C1C#N (centres unmarked),thermal stability,,DSF,10 µM,ΔTm,0.1 °C
O=C(Nc1cnn(-c2csc(C(=O)NC3COC3)c2)c1)Nc1ccccc1Cl,enzyme activity,inhibitor,,5 µM,remaining activity,102%
Cn1c2c(Cl)c(Cl)ccc2c2cc(N)[nH]c(=O)c21,thermal stability,,DSF,10 µM,ΔTm,0 °C
COc1cc2ncnc(Nc3ccc(Oc4ccccc4)c(C)c3C)c2cc1OC,enzyme activity,inhibitor,,1 µM,inhibition,-2%
Cn1c2c(Cl)c(Cl)ccc2c2cc[nH]c(=O)c21,thermal stability,,DSF,10 µM,ΔTm,-0.3 °C
COCCOc1nc(-c2ccc(Cl)nc2)nc2c1CN(C(=O)c1ncn3ccccc13)CC2,cell-free assay,,competition with immobilised ligand,0.1 µM,remaining binding,100%
CC(C)(C)c1nc(-c2cccc(NS(=O)(=O)c3c(F)cccc3F)c2F)c(-c2ccnc(N)n2)s1,enzyme activity,inhibitor,radiometric,1 µM,remaining activity,86%
Cc1c(NC(=O)c2cc(C(N)=O)nc3cc(F)ccc23)c(C(F)(F)F)nn1Cc1ccc(C#N)cc1,cell-free assay,,competition with immobilised ligand,1 µM,remaining binding,89%
CCCS(=O)(=O)Nc1ccc(F)c(C(=O)c2c[nH]c3ncc(-c4ccc(Cl)cc4)cc23)c1F,enzyme activity,inhibitor,,1 µM,inhibition,< 10%
O=C1NC(=O)c2cc(Nc3ccc(F)cc3)c(Nc3ccc(F)cc3)cc21,cell-free assay,,,0.5 µM,remaining signal,104%
CNC(=O)c1ccc(Nc2ncc(C(F)(F)F)c(NCc3nccnc3N(C)S(C)(=O)=O)n2)cc1,cell-free assay,,competition with immobilised ligand,0.1 µM,remaining binding,80%
Cn1c2c(c3ccc(Cl)c(Cl)c31)C(C#N)C1(CCCCC1)NC2=O (racemic),thermal stability,,DSF,10 µM,ΔTm,0.4 °C
CN(c1ccnc(CNc2nc(Nc3ccc4c(c3)CC(=O)N4)ncc2C(F)(F)F)n1)S(C)(=O)=O,cell-free assay,,competition with immobilised ligand,1 µM,remaining binding,91%
Cn1c2c(c3ccc(Cl)c(Cl)c31)C(C#N)C(C)(C)NC2=O (centres unmarked),thermal stability,,DSF,10 µM,ΔTm,0.6 °C
N#CCCc1ccc2c(c1)-c1[nH]c3ccc([N+](=O)[O-])cc3c1CC(=O)N2,cell-free assay,,,0.5 µM,remaining signal,97.1%
Cn1c2c(c3ccc(Cl)c(Cl)c31)C(C#N)C1(CCOCC1)NC2=O (centres unmarked),thermal stability,,DSF,10 µM,ΔTm,0 °C
CN1CC(Oc2cnc(C#N)cc2-c2ccn3nc(NC(=O)C4CC4)cc3c2)C1,enzyme activity,inhibitor,,1 µM,inhibition,0%
